Screens deposited in PubChem by Sanford-Burnham Center for Chemical Genomics.
Sampled rows, rich in hits. Any-hit rate of the full collection: about 3.9%.
tim10-1 inh: growth inhibitors of tim10-1 mutant yeast, primary screen, luminescence, uHTS; inhibition, % at 20 µM; AID 463190, 2010; S. cerevisiae tim10-1 ts strain growth, BacTiter-Glo, 24 h; 330,000 tested, 2.2% active;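 active = inhibition of at least 40%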;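 note: mutant grown at 25 °C; 0% = DMSO wells with yeast and 100% = wells holding no yeast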
UPR CHOP act: activators of apoptotic CHOP UPR arm, primary screen, cell-based, CHO-CHOP luciferase reporter, luminescence, uHTS; UPR activation; percent of tunicamycin response over DMSO baseline; 330,000 tested, 0.34% active; activation, % at 10 µM; AID 449763, 2010;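 active = at 10 µM dose, activation of 40% or more, normalized to positive control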;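 note: 100% = tunicamycin at 10 µg/mL and 0% = DMSO alone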
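measured by = luciferase luminescence | assay system = CHO-CHOP cells, stable luciferase reporter of PERK-eIF2a-CHOP signalling | amount = 500 reporter cells seeded per well | timing = 6 h compound exposure at 37 °C after overnight seeding | controls = positive tunicamycin 10 µg/mL, negative DMSO alone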
tim23-1 inh: growth inhibitors of tim23-1 mutant yeast, primary screen, luminescence, uHTS | S. cerevisiae tim23-1 growth, BacTiter-Glo luminescence, 24 h | inhibition, % at 20 µM | 330,000 tested, 1.3% active;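 active = growth inhibition of the mutant yeast at or above 50%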;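 note: temperature-sensitive mutant grown at 25 °C; plate controls were DMSO-treated mutant yeast for no effect and medium wells lacking yeast for full effect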
XBP1 UPR activ: activators of adaptive XBP1 UPR arm, primary screen, cell-based, CHO-XBP1 luciferase reporter, luminescence, uHTS | IRE1-XBP1 UPR activation; percent of tunicamycin response, DMSO as zero | activation, % at 20 µM | 330,000 tested, 0.33% active | AID 463104, 2010;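 active = versus positive control, 20 µM dose yields 30% or more activation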;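 note: 100% = tunicamycin at 10 µg/mL and 0% = DMSO only wells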
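Material: IRE1-XBP1 luciferase reporter CHO line / Quantity: one thousand reporter cells per well / Buffer or medium: F12 with 10% serum / Compound: 20 µM single concentration, DMSO 1% / Times: 6 h treatment, 37 °C / Detection: Steady-Glo luciferase glow luminescence, 10 min after reagent addition / Benchmarks: tunicamycin high, DMSO low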
TIM10 inh: growth inhibitors of isogenic TIM10 control yeast, primary screen, counter-screen for tim10-1 yeast inhibitor project, luminescence, uHTS | S. cerevisiae TIM10 strain growth, BacTiter-Glo luminescence, 24 h | inhibition, % at 10 µM | 330,000 tested, 1.4% active | AID 463195, 2010;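 active = inhibition of 40% or more at the single tested concentration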;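 note: wild-type TIM10 isogenic control strain grown at permissive 25 °C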
tim10 confirm: growth inhibitors of wild-type TIM10 yeast, confirmation, counter-screen for tim10-1 synthetic lethality project, single concentration, luminescence, S. cerevisiae | inhibition, % at 10 µM | S. cerevisiae tim10 strain growth, BacTiter-Glo luminescence, 24 h | 4,600 tested, 63% active | shares compounds with TIM10 inh;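 active = inhibition of yeast growth at or above a set limit in either of two replicates at 10 µM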;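 note: this counterscreen used the strain with wild-type TIM10; 0% = yeast with DMSO and 100% = medium wells lacking yeast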
An asterisk follows results filed as active; · = no result given.

SMILES	tim10-1 inh	UPR CHOP act	tim23-1 inh	XBP1 UPR activ	TIM10 inh	tim10 confirm
O=Cc1cc(N=Nc2ccccc2Cl)ccc1O	12	4	29	3	62*	76*
Cc1nc(S/C(C(=O)O)=C2/C(=O)Nc3ccccc32)n[nH]1	32	-1	41	-2	41*	38*
Cc1ccc(/C=C2\SC(=S)N(CC(=O)Nc3cccnc3)C2=O)cc1	1	0	-17	-1	-38	·
O=C(Nc1nc(-c2cccs2)cs1)c1cccc(S(=O)(=O)N2CCCCC2)c1	28	4	31	3	42*	31*
Cc1[nH]n(-c2ccccc2)c(=O)c1/C=N/O	-5	-2	3	-1	-5	·
Cn1c(SCC(=O)Nc2cc(C(C)(C)C)nn2-c2ccccc2)nc2ccccc21	29	-2	40	-2	43*	-20
COCCN(C(=O)c1ccc(N2CCCC2=O)cc1)c1c(N)n(Cc2ccccc2)c(=O)[nH]c1=O	20	-1	30	0	12	·
COc1ccc(N2CCN(C(=O)CCC(=O)N3CC(C)Oc4ccc(C)cc43)CC2)cc1 (centres undefined)	19	2	11	1	7	·
Cc1cc(N2CCN(c3ccccc3)CC2)nc(-c2ccccc2O)n1	13	0	-189	-2	-1	·
COc1ccc(CC(=O)NNC(=S)Nc2ccccc2)cc1Cl	8	2	3	1	1	·
Cc1cccc(CN2CCc3c(OCC(=O)N4CCCc5ccccc54)cccc3C2=O)c1	32	6	29	0	29	·
O=C(NC(=S)Nc1ccccn1)c1cc(-c2ccccc2)nc2ccccc12	36	2	41	-1	47*	6
N/C(=N\OC(=O)c1cccc2ccccc12)c1ccccn1	22	1	49	-4	55*	55*
CCOC(=O)Oc1ccc2c(=O)c(Oc3cc(C)cc(C)c3)coc2c1	39	1	44	0	44*	29
COc1ccc(Br)cc1C(=O)Nc1cccc(C)c1	4	1	4	-3	-11	·
Cc1ccc2cc3cc(C(=O)N4CCCCC4C)oc3nc2c1 (centres undefined)	32	3	40	-1	50*	-30
COc1ccc(Oc2ccc(/C=C/C(=O)c3ccc(O)cc3)cc2[N+](=O)[O-])cc1	31	13	49	4	44*	39*
COC(=O)c1c(NC(=O)CN2CCN(c3ncccn3)CC2)sc(C(N)=O)c1C	-10	3	2	-3	5	·
Cc1c(C=Nc2ccc(S(=O)(=O)CCO)cc2)c(O)[nH]c(=O)c1C#N	-22	-1	0	1	-21	·
CCOc1cc(/C=C2\SC(=NC)N(C)C2=O)c(Br)cc1OC(C)=O	34	0	29	3	82*	29
COCCNC(=S)N/N=C/c1c2ccccc2cc2ccccc12	28	3	35	0	41*	37*
CCC(C)c1ccccc1NC(=O)c1cc(C)no1 (centres undefined)	0	1	8	-2	-6	·
S=C(NCCc1ccccc1)N/N=C/c1cccs1	33	1	42	-5	41*	38*
CC1CCC(NC(=O)CSc2nnnn2C)CC1 (centres undefined)	-11	1	-9	2	-5	·
CCCNC(=O)/C(C#N)=C1\N=C(NC(=O)c2ccco2)c2ccccc21	10	4	28	1	28	·
SMILES	tim10-1 inh	UPR CHOP act	tim23-1 inh	XBP1 UPR activ	TIM10 inh	tim10 confirm
CCOC(=O)C1=C(C)NC2=C(C(=O)c3ccccc32)C1c1ccc([N+](=O)[O-])o1 (centres undefined)	31	0	48	-1	49*	40*
CC1(C)Cc2c(cnn2-c2ccccc2)C(NC(=O)c2ccoc2)C1 (centres undefined)	16	0	22	-3	4	·
CC(C(=O)N1CCCCC1)N(C)CC(=O)Nc1cccc(F)c1 (centres undefined)	2	-2	3	-1	8	·
COc1ccc(NC(=S)NCCSc2ccc(C)cc2)c(OC)c1	25	-1	44	0	46*	-15
Nc1cc(OC(=O)c2cccs2)nn1S(=O)(=O)c1ccccc1	37	0	15	0	55*	1
COc1cccc2cc(/C(=N/O)c3ccccc3)oc12	36	1	50	2	55*	42*
COc1ccc(NC(NC(=O)c2ccc(OC)cc2)C(Cl)(Cl)Cl)cc1 (centres undefined)	33	-2	35	-1	42*	26*
Cc1ccccc1Cn1c(Cc2ccccc2)nc2ccccc21	36	0	46	2	42*	45*
COC(=O)c1ccc2c(=O)[nH]c(COC(=O)c3[nH]c(C)c(C(C)=O)c3C)nc2c1	5	2	9	-4	-2	·
Cc1csc(N2CCCC2c2nc3cc(Cl)c(N4CCCCC4)cc3n2CCCO)n1 (centres undefined)	16	-1	10	-1	4	·
CC(C)n1c(N2CCN(S(=O)(=O)c3cccc([N+](=O)[O-])c3)CC2)nc2ccccc21	34	-1	30	-2	41*	34*
COc1ccc(NC(=O)c2ccc3c(c2)N(C)CCS3)cc1	4	0	9	3	-6	·
Cc1nc(C(F)(F)F)ccc1C(=O)Nc1ccccc1N1CCOCC1	-4	0	-5	-4	-3	·
O=C1ON=C(c2ccccc2[N+](=O)[O-])/C1=C/c1cccc([N+](=O)[O-])c1O	1	1	2	-2	0	·
Cc1[nH]nc(N=CC2=C(O)CC(C)(C)CC2=O)c1-c1ccc(Cl)cc1	36	6	21	13	41*	30*
CC[C@@H](C)[C@H](CNC)NC[C@@H](Cc1cccc2ccccc12)NCCc1cccc(C(F)(F)F)c1	29	34	-95	8	-2	·
COc1ccc(C(O)(C2CCCCC2)C(CN2CCOCC2)c2ccccc2)cc1 (centres undefined)	36	1	34	-4	19	·
